The text below walks through data of ChEMBL document CHEMBL2384930, “Interventional effects of plumbagin on experimental ulcerative colitis in mice” (J Nat Prod, 2013).

Data set [1] concerns Mus musculus. Description: Antiinflammatory activity in C57-B16/J mouse DSS-induced ulcerative colitis model assessed as reduction in monocyte aggregation at 10 mg/kg by hematoxylin-eosin staining-based microscopic analysis. Also on record: dose 10 mg/kg. It is filed as functional, organism-based. The method in brief: (§1)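 Female C57-BL6/J mice, 8−10 weeks old, given 3% (w/v) DSS in drinking water. Compound dissolved in ethanol and mixed into drinking water, given ad libitum. Colorectal sections stained with hematoxylin and eosin and examined at 400× for crypts, goblet cells, submucosa and monocyte aggregation.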

In data set [2] the test system is Mus musculus. The data set is described as follows: Antiinflammatory activity in C57-B16/J mouse chronic DSS-induced ulcerative colitis model assessed as decrease in serum TNFalpha level at 10 mg/kg administered for total of 3 weeks for alternative weeks with water measured after 63 days by ELISA relative to DSS-treated control. Also on record: dose 10 mg/kg. It is filed as functional, organism-based. The method, boiled down:
(§2)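 Chronic model, 63 days: three cycles of 1 week 3% DSS, then 1 week of compound in drinking water, then 1 week of water. Serum from clotted blood (overnight, 3000g 10 min) analysed by sandwich ELISA with capture/detection antibodies, streptavidin-HRP and substrate, read at 450 nm. Means ± SE, n = 8−10, one-way ANOVA with Tukey test.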
In general terms: ELISA stands for enzyme-linked immunosorbent assay.

Data set [3] is described as follows: Oral bioavailability in rat. The following applies: in vivo. It is filed as ADME, organism-based.
For data set [4], the system named is Mus musculus. The data set is described as follows: Antiinflammatory activity in C57-B16/J mouse chronic DSS-induced ulcerative colitis model assessed as suppression of clinical symptoms at 8 to 10 mg/kg administered for total of 3 weeks for alternative weeks with water measured after 63 days. It is filed as functional, organism-based. The method in brief:
(§3)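 Chronic model in female C57-BL6/J mice: three 3-week cycles of DSS, compound in drinking water and plain water, over 63 days. Mice euthanized by isoflurane overdose and colon length measured (cm). Clinical index scored from body weight change, colorectal length, stool consistency, occult blood and prolapse; n = 10. Statistics by ANOVA with Tukey test.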

For data set [5], the system named is Mus musculus. Description: Antiinflammatory activity in C57-B16/J mouse chronic DSS-induced ulcerative colitis model assessed as decrease in serum IL-17 level at 8 mg/kg administered for total of 3 weeks for alternative weeks with water measured after 63 days by ELISA relative to DSS-treated control. Also on record: dose 8 mg/kg. It is filed as functional, organism-based. The method, boiled down: as §2

In data set [6] the test system is Mus musculus. Description: Antiinflammatory activity in C57-B16/J mouse chronic DSS-induced ulcerative colitis model assessed as decrease in serum IFNgamma level at 10 mg/kg administered for total of 3 weeks for alternative weeks with water measured after 63 days by ELISA relative to DSS-treated control. It is filed as functional, organism-based. On the set-up: dose 10 mg/kg. The method in brief:
as §2

For data set [7], the system named is Mus musculus. The data set is described as follows: Antiinflammatory activity in C57-B16/J mouse chronic DSS-induced ulcerative colitis model assessed as restoration of colon size at 6 to 10 mg/kg administered for total of 3 weeks for alternative weeks with water measured after 63 days. It is filed as functional, organism-based. The method, boiled down:
as §3

Data set [8] relates to Mus musculus. Description: Antiinflammatory activity in C57-B16/J mouse acute DSS-induced ulcerative colitis model assessed as suppression of clinical symptoms at 8 to 10 mg/kg administered on day 6 measured up to day 12. It is filed as functional, organism-based. The method, boiled down: (§4)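 Acute model: female C57-BL6/J mice, 8−10 weeks old, given 3% (w/v) DSS in drinking water. Dosing in drinking water ad libitum at 6, 8 or 10 mg/kg (ethanol stock) from day 6. Vehicle control received ethanol-water. Body weight recorded every other day as percent change. Disease index scored from weight change, stool consistency (1–4), fecal occult blood and prolapse; n = 10.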

The test system of data set [9] is Mus musculus. Description: Antiinflammatory activity in C57-B16/J mouse DSS-induced ulcerative colitis model assessed as reduction of inflammatory CD14+/CD16+ level in peripheral blood at 6 to 10 mg/kg by flow cytometric analysis relative to DSS-treated control. It is filed as functional. Also on record: scale not given: the % may be the effect or the level left. The following applies: dose mg/kg 6-10. The method in brief:
(§5)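 Acute model: female C57-BL6/J mice, 8−10 weeks old, given 3% (w/v) DSS in drinking water, with bottles refilled at days 3 and 5. Oral dosing in drinking water (6, 8, 10 mg/kg, ethanol-dissolved) from day 6. Whole blood stained with anti-CD14-FITC/anti-CD16-PE for 30 min in the dark, RBC-lysed, then flow cytometry. Classic CD14+/CD16−, inflammatory CD14+/CD16+; n = 8.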
(In general: A flow cytometer gives signals particle by particle.)

The subject of data set [10] is Mus musculus. Description: Antiinflammatory activity in C57-B16/J mouse chronic DSS-induced ulcerative colitis model assessed as decrease in serum IL-17 level at 10 mg/kg administered for total of 3 weeks for alternative weeks with water measured after 63 days by ELISA relative to DSS-treated control. It is filed as functional, organism-based. On the set-up: dose 10 mg/kg. The method in brief:
as §2

For data set [11], the system named is Mus musculus. Description: Antiinflammatory activity in C57-B16/J mouse DSS-induced ulcerative colitis model assessed as reduction of inflammatory CD14+/CD16+ level in peripheral blood at 8 to 10 mg/kg by flow cytometric analysis relative to DSS-treated control. It is filed as functional. Particulars: dose mg/kg 8-10. The method, boiled down: as §5
Data set [12] deals with Mus musculus. Description: Antiinflammatory activity in C57-B16/J mouse DSS-induced ulcerative colitis model assessed as restoration of goblet cells at 10 mg/kg by hematoxylin-eosin staining-based microscopic analysis. It is filed as functional, organism-based. On the set-up: dose 10 mg/kg. The method, boiled down:
as §1

Data set [13] has as its system Mus musculus. Description: Antiinflammatory activity in C57-B16/J mouse DSS-induced ulcerative colitis model assessed as restoration of submucosa at 10 mg/kg by hematoxylin-eosin staining-based microscopic analysis. It is filed as functional, organism-based. Also on record: dose 10 mg/kg. The method, boiled down:
as §1

In data set [14] the test system is Mus musculus. The data set is described as follows: Antiinflammatory activity in C57-B16/J mouse acute DSS-induced ulcerative colitis model assessed as reversal of body weight loss at 6 to 10 mg/kg administered on day 6 measured up to day 12. It is filed as functional, organism-based. The method, boiled down:
as §4

For data set [15], the system named is Mus musculus. The data set is described as follows: Toxicity in C57-B16/J mouse DSS-induced ulcerative colitis model assessed as circulating CD14+/CD16- level at 6 to 10 mg/kg by flow cytometric analysis relative to DSS-treated control. It is filed as organism-based. Also on record: dose 6-10 mg/kg. Particulars: in vivo. The method, boiled down:
as §5

The subject of data set [16] is Mus musculus. Description: Antiinflammatory activity in C57-B16/J mouse DSS-induced ulcerative colitis model assessed as restoration of crypts at 10 mg/kg by hematoxylin-eosin staining-based microscopic analysis. It is filed as functional, organism-based. On the set-up: dose 10 mg/kg. The method in brief:
as §1

Activity calls are given as the source filed them. The rule behind the calls is not given here. Bounds are passed on as bounds.

With `CC1=CC(=O)c2c(O)cccc2C1=O` [PLUMBAGIN], the result in data set [1], in data set [2], in [4], in data set [6], in data set [7] and in data set [8] was Active. The outcome in data set [10], in data set [12], in [13] and in [16] was Active. In data set [3], this compound came in with a bioavailability of 38%. The outcome in data set [5] and in data set [14] was inactive. Further, the results for the Activity in [9] and in [15] were 0.3% and 77%, respectively. For the same compound, the “fold change (FC)” value in [11] was above 3.

For orientation: bioavailability means the share of a dose that reaches the circulation, judged against a reference dose that is usually intravenous.
